GSK3 alpha inh: blockers of GSK3A enzyme activity – biochemical, luminescence, cell-free homogeneous, HTS, primary screen | 0.1% of 320,000 active | Glycogen synthase kinase-3 alpha (Homo sapiens), P49840 | inhibition, % at 10 µM | GSK-3 alpha kinase, ADP-Glo luminescence, 60 min | AID 2650, 2010;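 active = more than half of replicates show inhibition above 20%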;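 note: GST-tagged GSK-3 alpha with peptide substrate and 25 µM ATP; 0% = DMSO neutral wells and 100% = GW8510 positive control wells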
Target sequence (P49840 whole entry, looked up): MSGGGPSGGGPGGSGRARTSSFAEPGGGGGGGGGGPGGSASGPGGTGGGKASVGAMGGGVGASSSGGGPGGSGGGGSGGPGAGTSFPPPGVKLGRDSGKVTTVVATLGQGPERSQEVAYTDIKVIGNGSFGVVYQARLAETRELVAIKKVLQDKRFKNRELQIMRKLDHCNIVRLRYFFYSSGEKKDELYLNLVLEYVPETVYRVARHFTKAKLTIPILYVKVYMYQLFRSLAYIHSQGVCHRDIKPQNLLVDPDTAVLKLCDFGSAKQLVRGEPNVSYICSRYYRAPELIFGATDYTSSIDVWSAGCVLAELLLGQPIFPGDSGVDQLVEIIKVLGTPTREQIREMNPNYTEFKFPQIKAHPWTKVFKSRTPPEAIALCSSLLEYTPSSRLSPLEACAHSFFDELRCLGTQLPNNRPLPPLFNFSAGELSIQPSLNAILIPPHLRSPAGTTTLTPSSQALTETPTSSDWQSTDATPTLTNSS
Dyrk1A ADPGlo: rat Dyrk1A kinase inhibitors, primary screen, biochemical, single point, plate reader. Dual specificity tyrosine-phosphorylation-regulated kinase 1A (Rattus norvegicus), Q63470. ADP-Glo luminescence, NFATc1 peptide. inhibition, % at 12.5 µM. 0.43% of 310,000 active. AID 504441, 2011; in the data active = inhibition above about 50%;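 note: plate controls were vehicle with enzyme for no effect and no enzyme for full effect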
GSK3B inh: human GSK3beta kinase inhibitors, primary screen, biochemical, cell-free homogeneous, HTS; GST-GSK3beta kinase, ADP-Glo luminescence, 60 min; hits give low values; activity score (negative = inhibition), % at 10 µM; 0.038% of 300,000 active; Glycogen synthase kinase-3 beta (Homo sapiens), P49841; AID 2097, 2009;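 active = more than half of replicate wells score below -50%, meaning over 50% inhibition versus plate controls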;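 note: 0% = median DMSO wells and -100% = median GW8510 positive control wells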
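test system = GST-tagged human GSK3beta kinase, cell-free | reagent = 25 µM ATP with peptide substrate | dosing = one dose of 10 µM per compound | schedule = 60 min reaction, RT | detection = luminescent ADP-Glo measurement of ADP formed | control set = DMSO neutral wells and GW8510 at 20 µM as positive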
STK33 kinase inh: inhibitors of purified STK33 kinase, primary screen, biochemical, ADP-Glo luminescence, homogeneous, cell-free; 0.073% of 320,000 active; inhibition, % at 10 µM; Serine/threonine-protein kinase 33 (Homo sapiens), Q9BYT3; AID 2661, 2010; MBP phosphorylation;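 active = inhibition at or above 25%, using the most active replicate where run in duplicate; inactive = inhibition below 25%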
Dyrk1A artifact: ADP-Glo luciferase interference without Dyrk1A, dose response, artefact control for Dyrk1A inhibitor project, biochemical, luminescence, cherry-pick, set 02; shares compounds with Dyrk1A ADPGlo; ADP-Glo luciferase artifact assay, no Dyrk1A; 1,300 tested, under 10 active; AC50, µM (series often up to 12 µM), for the others: at the highest dose activity change, negative = inhibition;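 active = fitted half-maximal dose AC50 no more than ten times the top valid tested dose, with luminescence dropping as dose rises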
* hit, by the source's call; . = not tested or not shown. The entries come from a sample that favours hits as a whole.

SMILES | GSK3 alpha inh | Dyrk1A ADPGlo | GSK3B inh | STK33 kinase inh | Dyrk1A artifact
O=S(=O)(Nc1c(F)cccc1F)c1ccc(Cl)nc1 | -1.6 | -4.1 | . | 0.9 | .
O=C(Nc1ccc(S(=O)(=O)N2CCCC2)cc1)C1CC(=O)N(c2ccc(F)cc2)C1 (configuration not stated) | 1.1 | 0.6 | 1.8 | -0.6 | .
OCC1(Cc2ccccc2F)CCCN(Cc2c(F)ccc(F)c2F)C1 (configuration not stated) | . | 0.9 | 0.3 | . | .
CC(C)n1nc(C(=O)NNC(=O)c2ccc(OC(F)F)cc2)c2ccccc2c1=O | -2.0 | . | . | 1.8 | .
COc1ccc(NC(=O)N(C)C[C@H]2Oc3ccc(NC(=O)CCN4CCOCC4)cc3C(=O)N([C@H](C)CO)C[C@@H]2C)cc1 | -3.5 | 55.5* | . | 1.6 | 9.1%
O=C(Nc1cccc2nsnc12)c1ccc2c(c1)OCO2 | 0.4 | 54.0* | 3.4 | 1.6 | 1.5%
C=CCc1ccc(OCCOc2ccc(/C=N/n3cnnc3)cc2OCC)c(OC)c1 | -5.4 | 60.1* | 1.7 | -1.2 | 10.4%
CCOC(=O)CN(Cc1ccccc1)C(=O)OC(C)(C)C | 0.4 | . | 1.6 | -1.7 | .
COc1cccc(Cn2nnc(C(=O)NCCc3ccc(Cl)cc3)c2N)c1 | -0.7 | 56.3* | 3.7 | -3.9 | 8.8%
Cc1ccc(-c2cc(O)cc3sc(=O)oc23)cc1C | . | 54.2* | -0.3 | 0.1 | 9.1%
O=C(O)/C=C/c1ccc2noc(-c3ccccc3)c2c1 | 5.0 | 69.7* | -1.1 | 24.1 | 10.7%
CC(=O)N(/N=C1\Sc2ccccc2C1=O)c1cccc(C)c1 | 0.6 | 50.0* | -1.4 | 1.3 | 7.2%
Cc1cc(Nc2ccccc2)nc(N2CCN(C(=O)c3ccc4c(c3)OCO4)CC2)n1 | -0.8 | 2.5 | 1.1 | -0.6 | .
N#CC(C#N)=C1C=CC=CN1/C(=C\c1ccco1)C(=O)c1ccccc1 | 1.4 | 62.6* | . | 2.8 | 6.4%
COCCCn1c(=O)c2sccc2n(Cc2ccc(C)cc2)c1=O | 0.0 | -1.0 | 3.6 | -0.9 | .
O=c1c(O)c(-c2cc(O)c(O)c(O)c2)oc2cc(O)cc(O)c12 | 61.6* | 89.6* | . | 37.3* | 8.5%
O=C(c1ccc(NC(=S)NCc2ccco2)cc1)N1CCCCC1 | -4.9 | 1.7 | 1.4 | 1.2 | .
N#CC(C#N)=C1NC(N)=C(C#N)C(c2ccccc2)=C1C#N | 39.1 | 65.5* | -30.8 | 9.1 | 8.0%
COC(=O)c1cc(NC(=O)Nc2cccc(Cl)c2)ccc1Cl | 0.4 | 53.2* | -2.2 | -0.5 | 10.3%
CCOc1ccc(C2CC(c3cccc(OC)c3)Nc3nc(N)nn32)cc1 (configuration not stated) | . | 57.5* | 1.7 | 0.5 | 8.7%
COc1ccc2cc3cc(C(=O)NCCCN4CCC(C)CC4)oc3nc2c1 | 7.9 | 52.8* | . | -1.2 | 7.2%
COc1cc(N2CN=c3s/c(=C\c4ccccn4)c(=O)n3C2)cc(OC)c1OC | 1.5 | 53.2* | -2.5 | 0.8 | 5.4%
CCN1CCN(C(=O)C(C)Sc2nc3nc(C)cc(C)n3n2)CC1 (configuration not stated) | 1.9 | -1.2 | . | 7.7 | .
COc1cc(NS(=O)(=O)c2c(C(=O)N3CCOCC3)c(C)n(C)c2C)cc(OC)c1OC | 0.5 | -1.6 | 3.2 | -2.7 | .
CS(=O)(=O)c1ccc(Cl)c(NC(=O)CN2C(=O)C3CCCCC3C2=O)c1 (configuration not stated) | -5.2 | 7.4 | 2.3 | -2.6 | .
SMILES | GSK3 alpha inh | Dyrk1A ADPGlo | GSK3B inh | STK33 kinase inh | Dyrk1A artifact
COc1ccc2cc3cc(C(=O)NCCCN4CCOCC4)oc3nc2c1 | 3.1 | 57.6* | -3.3 | 0.5 | 9.1%
COc1ccc2c(c1)OC[C@H]1[C@H]2N2C(=O)CN(CC3CCCO3)C(=O)[C@@]2(C)[C@H]1c1ccccc1 (some centres not stated) | 0.5 | 50.2* | . | -1.4 | 7.7%
CC(C(=O)NC1CCCCCC1)n1cc([N+](=O)[O-])cn1 (configuration not stated) | 0.9 | -6.9 | 0.1 | -0.7 | .
O=C(Nc1cccc(Cl)c1)ON=C1c2ccccc2-c2ccccc21 | -0.5 | 50.3* | -0.4 | 1.0 | 10.8%
COc1ccccc1C(=O)N/C(=C\c1ccc2c(c1)OCO2)C(=O)NCCc1nc2ccccc2[nH]1 | 2.1 | 6.1 | 2.6 | 3.1 | .
CN(CC(=O)Nc1c(Cl)cccc1Cl)C(=O)CCNS(=O)(=O)c1ccccc1C(F)(F)F | -4.8 | . | -0.5 | -0.2 | .
COc1ccc(C2=Nn3c(nnc3-c3ccco3)SC2)cc1 | 16.3 | 38.0 | -2.5 | 0.3 | .
COc1ccc2c(c1)C(=O)N1[C@H]3c4cc(C)ccc4OC[C@@H]3[C@H](c3ccccc3)[C@]1(C)C(=O)N2 | -2.0 | 54.9* | . | 0.6 | 15.5%
Oc1ccc(C2=Nn3c(nnc3-c3ccco3)SC2)cc1O | . | 79.0* | -23.4 | 3.3 | 13.8%
O=S(=O)(CCN1C=CC(C(F)(F)F)=NCC1)c1ccc(Cl)cc1Cl | -2.2 | . | -1.3 | 0.5 | .
CCN1CCN(CCCNC(=O)c2cc3cc4ccc(OC)cc4nc3o2)CC1 | 3.8 | 87.9* | -8.7 | 0.1 | 7.3%
COc1ccc(N/C=C(\C=C\C#N)S(=O)(=O)c2ccccc2)cc1 | -2.0 | -3.1 | 2.9 | -1.0 | .
Cn1c(=O)c2c(nc(NCc3ccco3)n2CC(O)COc2ccccc2)n(C)c1=O (configuration not stated) | 1.7 | 56.5* | 0.1 | -2.1 | 7.6%
COc1ccc(-c2c3c(cc(C)[n+]2[O-])oc2ccc(OC)cc23)cc1 | 33.9 | 44.8 | -43.5 | 0.7 | .
Clc1ccc2nc(COc3ccccc3)[nH]c2c1 | -0.9 | 53.9* | 1.6 | 9.8 | 8.9%
O=C1CCN(CCCc2ccccc2)CCN1[C@H](CO)c1ccccc1 | -1.8 | 50.9* | 1.2 | -0.4 | 8.9%
O=c1c(O)c(-c2ccccc2)oc2cc(O)cc(O)c12 | . | 74.8* | . | . | 5.6%
O=c1cc(-c2ccccc2)c2c(O)cc(O)cc2o1 | 71.9* | 61.4* | -58.1* | 1.3 | 6.1%
COc1cc(-c2nc3ccccc3s2)ccc1O | 0.0 | 76.6* | -0.3 | 3.6 | 8.3%
OC(CN1CCN(c2cccc(C(F)(F)F)c2)CC1)c1c[nH]c2ccccc12 (configuration not stated) | -9.3 | 5.5 | 3.4 | -0.5 | .
Nc1ccc(C(=O)Nc2nc3ccccc3s2)cc1 | -2.1 | 56.4* | 0.3 | -0.6 | 5.5%
O=C(Nc1ccc(Cl)c(Cl)c1)Nc1nccs1 | -1.7 | 2.9 | -0.5 | 3.1 | .
O=C(Nc1cccc(Cl)c1)Nc1nccs1 | 13.2 | 58.6* | -2.1 | 4.2 | 10.6%
O=C(Cc1ccsc1)NNC(=O)c1ccccc1O | 1.0 | -4.9 | 2.4 | -1.0 | .
COc1ccc(OC)c(C2=Nn3c(nnc3-c3ccco3)SC2)c1 | 4.9 | 74.2* | 1.1 | -0.9 | 9.2%
CC(C)NS(=O)(=O)c1ccc(OCC(=O)N(C)Cc2ccccc2)cc1 | 3.6 | 83.2* | -0.2 | 4.9 | 5.4%

Bioassay records from PubChem BioAssay.
